Measurements: publication PMC4833523 (Bioorganic & medicinal chemistry letters, 2016)

Assays:
human mGlu1 = human mGlu1 (Homo sapiens, UniProt Q13255); experiment: Calcium mobilization mGlu1 PAM assay; format: cell-based
Procedure, shortened: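 Calcium mobilization read-out on human mGlu1. Test compounds were first triaged in a 10 μM single-point screen with an EC20 concentration of glutamate. Those selected then got full concentration-response curves. Values are the average of three independent experiments, each run in triplicate.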

[1] = Rat brain homogenate binding; format: in vitro ADME; details: compared to 4
[2] = Human microsomal intrinsic clearance / predicted hepatic clearance; format: in vitro ADME; details: compared to 4
Rat IV PBL = format: in vivo; details: compared to 4
[3] = Rat microsomal intrinsic clearance / predicted hepatic clearance; format: in vitro ADME; details: predicted hepatic clearance from rat microsomal intrinsic clearance

Sequence of human mGlu1 (Q13255 19-1194): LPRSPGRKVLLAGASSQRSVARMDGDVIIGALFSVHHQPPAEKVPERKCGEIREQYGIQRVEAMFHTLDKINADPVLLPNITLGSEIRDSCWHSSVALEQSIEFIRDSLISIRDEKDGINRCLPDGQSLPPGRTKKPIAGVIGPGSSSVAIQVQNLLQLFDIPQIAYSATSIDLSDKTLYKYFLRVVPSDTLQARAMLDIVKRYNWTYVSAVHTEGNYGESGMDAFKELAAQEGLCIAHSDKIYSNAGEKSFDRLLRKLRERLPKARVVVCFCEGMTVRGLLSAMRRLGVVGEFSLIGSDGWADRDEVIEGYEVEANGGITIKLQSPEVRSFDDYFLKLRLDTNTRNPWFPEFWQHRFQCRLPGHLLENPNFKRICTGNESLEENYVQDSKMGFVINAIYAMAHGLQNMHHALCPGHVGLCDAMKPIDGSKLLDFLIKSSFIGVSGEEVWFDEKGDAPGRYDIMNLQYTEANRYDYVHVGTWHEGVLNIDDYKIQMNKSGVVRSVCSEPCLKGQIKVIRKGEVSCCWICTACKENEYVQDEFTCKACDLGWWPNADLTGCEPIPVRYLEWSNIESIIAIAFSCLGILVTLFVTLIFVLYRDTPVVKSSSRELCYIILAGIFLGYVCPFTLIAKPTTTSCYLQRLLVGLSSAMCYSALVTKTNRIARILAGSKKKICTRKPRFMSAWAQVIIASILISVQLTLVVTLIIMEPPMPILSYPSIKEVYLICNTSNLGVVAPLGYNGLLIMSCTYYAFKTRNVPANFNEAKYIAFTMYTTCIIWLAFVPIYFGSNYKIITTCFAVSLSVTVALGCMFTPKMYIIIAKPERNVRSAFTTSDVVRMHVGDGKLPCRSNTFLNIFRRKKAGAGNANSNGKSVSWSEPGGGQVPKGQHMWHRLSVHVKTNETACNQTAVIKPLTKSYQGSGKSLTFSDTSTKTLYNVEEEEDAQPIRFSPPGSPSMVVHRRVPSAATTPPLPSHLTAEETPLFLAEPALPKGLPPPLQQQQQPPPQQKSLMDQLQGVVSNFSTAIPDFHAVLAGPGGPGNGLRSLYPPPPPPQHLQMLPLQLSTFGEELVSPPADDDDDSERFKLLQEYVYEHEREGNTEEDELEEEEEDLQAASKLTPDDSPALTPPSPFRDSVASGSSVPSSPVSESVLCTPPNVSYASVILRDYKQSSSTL

| mGlu1 PAM activity in words (human mGlu1) | fold improvement in Kp (CNS exposure) over 4 (Rat IV PBL) | Rat CLhep [3] [mL/min/kg] | SMILES | further results |
| --- | --- | --- | --- | --- |
| moderate activity |  |  | O=C(Nc1ccccn1)C1c2ccccc2Oc2ccccc21 [9h] |  |
|  |  |  | O=C(Nc1nc2ccccc2s1)C1c2ccccc2Oc2ccccc21 [9f] | fold increase in potency on replacing thiazole 9e (human mGlu1; 9f versus 9e): ~3 fold |
|  | ~ 4 fold | 62.2 | N#Cc1csc(NC(=O)C2c3ccccc3Oc3ccccc32)n1 [9a] | enhancement of free drug in brain [1]: > 10 fold; reduction of human microsomal intrinsic clearance [2]: ~ 50% |
| weak PAM activity |  |  | Cc1nc(NC(=O)C2c3ccccc3Oc3ccccc32)sc1C [9g] |  |
|  | ~ 3 fold | 64 | CC(C)c1csc(NC(=O)C2c3ccccc3Oc3ccccc32)n1 [9b] |  |
